Screening results from PubChem BioAssay.
PRMT1 FP inh – inhibitors of human PRMT1. Q99873. recombinant PRMT1, activity-based probe fluorescence polarization. inhibition, % at 2.79 µM. actives 1.3% (n = 370,000);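 active = inhibition above about 21% made by adding two undisclosed values, limit read from the data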
SIAE primary – inhibitors of human sialic acid acetylesterase SIAE | Q9HAT2 | SIAE FP-Rh probe binding, fluorescence polarization | inhibition, % at 9.66 µM | actives 0.69% (n = 370,000) | AID 1053197;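 active = inhibition above a cutoff: mean of compounds within the control limits plus 3 SD of those, cut at about 17% in these data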;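 also: 0% = plate median of compound wells and 100% = probe without SIAE protein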
Target sequence (Q9HAT2 whole entry, looked up): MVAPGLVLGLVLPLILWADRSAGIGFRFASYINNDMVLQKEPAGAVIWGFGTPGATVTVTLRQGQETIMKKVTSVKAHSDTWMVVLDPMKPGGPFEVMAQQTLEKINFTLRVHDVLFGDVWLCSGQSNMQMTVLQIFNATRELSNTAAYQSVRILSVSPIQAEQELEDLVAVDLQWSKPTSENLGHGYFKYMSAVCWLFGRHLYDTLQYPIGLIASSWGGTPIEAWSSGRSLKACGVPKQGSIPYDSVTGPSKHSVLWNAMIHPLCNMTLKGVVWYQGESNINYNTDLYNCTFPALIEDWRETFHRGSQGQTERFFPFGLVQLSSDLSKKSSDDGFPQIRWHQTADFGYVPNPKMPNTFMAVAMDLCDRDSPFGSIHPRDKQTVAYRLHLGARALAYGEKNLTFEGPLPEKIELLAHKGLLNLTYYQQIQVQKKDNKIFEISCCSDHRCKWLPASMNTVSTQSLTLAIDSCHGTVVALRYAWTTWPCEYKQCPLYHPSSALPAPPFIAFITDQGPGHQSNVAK
JMJD2C inh – human JMJD2C demethylase inhibition; GST-JMJD2C(1-420) H3K9me3 demethylation, DELFIA europium; inhibition, % at 2.35 µM; actives 0.069% (n = 330,000); AID 2099;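 active = more than half of a compound's replicate wells show inhibition beyond 50%, single wells judged on their own value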;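 also: signal counts dimethyl H3K9 product captured on neutravidin plate; 0% = median of DMSO wells and 100% = 0.3 times that DMSO median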
ABHD4 inh – inhibits mouse alpha/beta hydrolase domain 4; actives 0.54% (n = 370,000); inhibition, % at 8.92 µM; AID 720543; purified mABHD4, FP-Rh probe fluorescence polarization;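 active = inhibition exceeding the mean over every tested compound plus 3 SD, cut at about 30% in these data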;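 also: 0% = plate median of compound wells and 100% = S159A mutant with DMSO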
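Assay system: wild-type mouse ABHD4 protein; compound: single nominal dose of 8.92 µM, 0.89% DMSO final; schedule: 45 min + 60 min at 25 °C; measured by: FP readout, ex 525 nm / em 598 nm; evaluation: % inhibition of FP-Rh probe binding versus controls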
HTRA1 inhibitor – HTRA1 (human) protease inhibition; Q92743; recombinant HTRA1, FP-rhodamine activity-based probe, fluorescence polarization; inhibition, % at 5.96 µM; actives 0.5% (n = 340,000); in the data active = inhibition above about 36%;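 also: 0% = enzyme with DMSO and 100% = wells lacking enzyme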
* hit, by the source's call; . = no result shown. Shown are actives, neighbours in structure and some others; about 2.4% of the full set was active somewhere.

SMILES | PRMT1 FP inh | SIAE primary | JMJD2C inh | ABHD4 inh | HTRA1 inhibitor
COc1cc2c(cc1OC)CN(C(=O)CSc1n[nH]c(N)n1)CC2 | -3 | 2 | 54* | -2 | 7
Cc1cccc(C)c1NC(=S)NN(Cc1ccccc1)c1ccccc1 | -1 | 1 | 72* | -1 | -1
O=C(Nc1ccc(Nc2cccnc2)cc1)c1c[nH]c2ccccc12 | 8 | 13 | . | 42* | .
COc1ccc(Cc2c(O)nc(SCC(=O)c3ccc(OC)cc3)[nH]c2=O)cc1 | 22* | -5 | 0 | 5 | -1
Cc1ccc(NC(=O)/C=C/c2cccs2)c([N+](=O)[O-])c1 | 3 | 2 | 56* | -2 | 0
N#C/C(=C/c1cn(-c2ccccc2)nc1-c1cccc(S(=O)(=O)N2CCOCC2)c1)C(=O)NCc1ccco1 | 23* | -3 | 6 | -1 | 1
CC(=O)Nc1sc2c(c1-c1nc3ccccc3s1)CCCN(C(C)C)C2 | 0 | -6 | . | -14 | .
COc1cc(C(=O)N/N=C/c2cn(Cc3cccc(F)c3)c3ccccc23)ccc1O | 7 | 30* | -3 | 5 | 3
CCOC(=O)[C@]12CCC=C1N(Cc1ccco1)C(=O)[C@H](CC(=O)N1CCCC1)C2 | -2 | 3 | . | 0 | .
C[C@H](NC(=O)[C@@H]1CSC2c3ccccc3C(=O)N21)C(=O)NCCc1ccc(F)cc1 (stereo partly drawn) | 25* | -5 | 5 | -5 | 5
O=C1C(=O)c2cccnc2-c2ncccc21 | 22* | -4 | . | 1 | .
COc1ccc(C2C(C(=O)c3ccco3)=C(O)C(=O)N2c2nnc(C)s2)cc1 (stereo not drawn) | 13 | 1 | 9 | 8 | 4
Cc1ccc(NC(=O)COC(=O)CSC(=S)N2CCOCC2)cc1C | 3 | -5 | -4 | 1 | 6
COc1ccc(CN2c3ccccc3C(=O)CS2(=O)=O)cc1OC | -2 | -5 | . | -21 | .
CC(=O)Nc1cc(-c2ccc(N)nc2)cn2c(-c3cccc(C(F)(F)F)c3)cnc12 | 1 | 4 | . | 11 | .
Cc1nn(Cc2ccc(C(=O)Nc3nc4c(C)cccc4s3)o2)c(C)c1Br | 3 | -18 | 1 | -10 | -9
O=C(NCC1CCCO1)c1ccc2c(c1)N(Cc1ccccc1)C(=O)CS2=O (stereo not drawn) | 24* | -3 | 8 | 0 | 0
COc1ccc(-c2coc3cc(OC(C)=O)ccc3c2=S)cc1 | 22* | 8 | . | -1 | 2
COC(=O)[C@@]1(Cc2ccc(F)cc2)[C@H]2c3cc(C(=O)N4CCCC4)n(Cc4ccc(C)o4)c3C[C@H]2CN1C(=O)c1ccccc1 | 24* | 2 | . | 2 | .
COc1ccc(NS(=O)(=O)c2ccc(NS(=O)(=O)c3cccc(C(=O)O)c3)cc2)cc1 | 3 | -4 | -8 | 2 | 14
NNC(=O)c1nn(-c2ccc(Cl)cc2)ccc1=O | 1 | -14 | 55* | 4 | 1
CN(C)c1ccc(C(=S)N2CCN(c3ccc([N+](=O)[O-])cc3)CC2)cc1 | 23* | 10 | 0 | 1 | 5
Cc1cc(NS(=O)(=O)c2ccc(NC(=O)c3ccccc3F)cc2)no1 | -4 | -2 | -4 | -4 | 6
CC(C)(C)NC(=O)c1ccccc1-c1nc2ccccc2s1 | 24* | -4 | 9 | 6 | 1
Nc1ccn([C@@H]2O[C@H](C(=O)N[C@H](Cc3ccccc3)C(=O)Nc3ccc4scnc4c3)[C@@H](O)[C@H]2O)c(=O)n1 | 21* | -2 | . | -6 | .
SMILES | PRMT1 FP inh | SIAE primary | JMJD2C inh | ABHD4 inh | HTRA1 inhibitor
COc1ccccc1NS(=O)(=O)c1cc(NC(=O)c2cccs2)ccc1N1CCCC1 | 23* | -56 | 5 | -35 | -45
Cn1ccc2c(-c3ccc(F)nc3)cc3c(c21)C1CCC3C1 (stereo not drawn) | 23* | 3 | . | 0 | .
O=C(CCNc1ccc(Cc2ccncc2)cc1)c1ccc([N+](=O)[O-])cc1 | 36* | 6 | 9 | 14 | -3
CN(C(=O)c1ccc(NC(=O)Cc2ccc(NC(=O)C3CCN(C(=O)c4ccccc4)CC3)cc2)cc1)C1CC1 | -2 | 0 | 58* | 4 | -5
CCNc1nc(NCC)nc(N/N=C/c2ccc(N(C)C)cc2)n1 | 2 | 1 | 6 | 4 | 9
COc1cc(OC)cc(-c2nnc(SCc3ccc(C(=O)O)cc3)o2)c1 | 22* | -8 | 3 | -18 | 0
CCOc1cc(C2NC(=S)NC(C)=C2C(=O)Nc2ccccc2)ccc1O (stereo not drawn) | 22* | 0 | 4 | -8 | 4
CC(=O)OCC1=C(C(=O)O)N2C(=O)C(NC(=O)CC(C)c3ccccc3)C2SC1 (stereo not drawn) | 22* | 5 | 12 | 8 | 4
O=C(NCc1ccco1)c1ccc2c(c1)N(Cc1ccccc1)C(=O)CS2=O (stereo not drawn) | 14 | -2 | -10 | -2 | -4
C[C@@H]1ON(C)[C@H]2C[C@H]3c4cc(-c5cc6ccccc6o5)ccc4CCN3C[C@@H]12 | -3 | -7 | . | -4 | .
N#C/C(=C\c1ccc(O)c(O)c1)S(=O)(=O)c1ccccc1 | 3 | 20* | 6 | 21 | 31
Nc1[nH]c(C(=O)c2ccc(Br)cc2)c(-c2ccc(Br)cc2)c1C(=O)NCc1ccc(-c2ccccc2)cc1 | 0 | -1 | . | 2 | .
O=C(NCCNc1ccc([N+](=O)[O-])cc1C(F)(F)F)c1ccccc1 | 2 | 3 | 52* | 0 | -15
C=CCN1C(=O)[C@@H](CC(=O)N2CCCCC2)[C@]2(C(=O)OCC)CCCCC/C=C/12 | -2 | 0 | . | 4 | .
COc1ccc(NC(=O)C2(C)Cc3c(-c4ccc5c(c4)OCO5)ccnc3O2)cn1 (stereo not drawn) | 3 | -2 | . | -10 | .
Cc1[nH]c2ccccc2c1C(C#N)(C#N)C1C(=O)c2ccccc2C1=O | 1 | 8 | 21 | 39* | 27
Cn1c2ccccc2c2cc(/C=N/NC(=O)c3ccc(O)cc3O)ccc21 | . | . | -10 | . | -19
COC(=O)C[C@@H]1CC[C@H]2[C@@H](COc3ccc(NC(=O)Nc4ccccc4Cl)cc3C(=O)N2C)O1 | 0 | 9 | . | 6 | .
Cc1ccccc1-n1c(SCC(=O)N2CCOCC2)nc(O)c(Cc2ccccc2)c1=O | 24* | -4 | -13 | -8 | -2
O=C(CN1CCCCCC1)NC(c1ccccc1)c1ccccc1 | -1 | 0 | -7 | 7 | 4
CCC(c1ccc(OC)cc1)c1cn(C)c2ccccc12 (stereo not drawn) | 3 | 0 | . | -1 | .
COc1ccc(C(NC(=O)c2cccnc2)c2cc(Cl)c3cccnc3c2O)cc1OC (stereo not drawn) | 1 | 10 | -1 | 7 | 45*
Nc1ccn([C@@H]2O[C@H](CNCc3cnc(N4CCOCC4)nc3)[C@@H](O)[C@H]2O)c(=O)n1 | -8 | -4 | . | -1 | 0
O=[N+]([O-])c1ccc2c(c1Nc1ccccc1Cl)=NC1(CCCCC1)N=2 | 3 | 1 | 6 | 2 | .
C[C@@H]1NS(=O)(=O)c2cccc(Cl)c2O[C@@H]1c1ccccc1 | 0 | 1 | . | -5 | .
CSCCC(c1nc2ccccc2[nH]1)n1c(/C=C/c2ccc(Cl)cc2)nc2ccccc21 (stereo not drawn) | 3 | 1 | . | -22 | .
